In PubChem BioAssay AID504382 (The Scripps Research Institute Molecular Screening Center, 2011) one finds fluorescence artifact activation data, which are given here for 25 compounds.

The whole screen tested about 2,500 compounds, of which about 460 (18%) were called active. A selection follows. Unmarked numbers belong to inactive results.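 The calls were made as follows: active = mean activation above a cutoff of low control average plus 3 SD from the earlier screen (cut at about 12% in these data); inactive = the rest.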

A short description of this experiment: compound fluorescence interference without thin filaments, confirmation, artefact control for cardiac RTF calcium sensitizer project, biochemical (AID 504382). The settings on record: IANBD fluorescence interference counterscreen, buffer, EC20 Ca2+; at 7.2 µM; hits give high values; scaled: EC20 calcium 0, EC100 calcium 100. In a few lines:
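Also added: EC20 calcium, 0.472 mM; dosing: single nominal 7.2 µM compound dose, 0.7% DMSO final; timing: 15 min, 25 °C; detection: fluorescence intensity, excitation 480 nm, emission 540 nm; replicates: each compound tested in triplicate wells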
As for `CC1(C)CC(=O)C2=C(C1)OC(N)=C(C#N)C21CCN(Cc2ccccc2)CC1`, the fluorescence artifact activation is 0.25%. The figure for `COc1ccc(N2CCN(C(=O)Cn3nnc(-c4ccccc4N)n3)CC2)cc1` is 20.6% (active). The figure for `C#Cc1ccc([C@@H]2C=C(C(=O)OCC=C)O[C@H](OCCCCO)C2)cc1` is 0.21%; for `C=CCOc1ccc(C2C(C(=O)c3cccs3)=C(O)C(=O)N2c2nnc(C)s2)cc1` (stereo not given) it is 0.1%. The result for `Cc1ccc(NC(=O)c2cc(S(=O)(=O)N3CCCCC3)ccc2N2CCOCC2)cc1S(=O)(=O)N(C)C` reads 0.83%.

Take `COc1ccc(-c2nn(-c3ccccc3)cc2/C=N/NC(N)=S)cc1OC`: the fluorescence artifact activation was 8.19%. For the compound `Cc1ccccc1N=Cc1cc2c(cc1O)OC(N)=C(C#N)C2c1ccccc1` (stereo not given), the fluorescence artifact activation is 0.04%. The figure for `Cc1nnc(NC(=O)CSc2ncnc3c2cnn3-c2ccccc2C)s1` is 2.39%; for `Nc1c(C(=O)Nc2ccc(S(=O)(=O)N3CCCC3)cc2)sc2nc3ccc(OC(F)(F)F)cc3cc12` it is 0.16%; for `Cc1nc([N+](=O)[O-])c(Sc2nc3ccccc3n2C)n1Cc1ccccc1` it is 17.2% (active).

As to `COC(=O)c1cc(-c2cccc(OC)c2)n[nH]1`, the fluorescence artifact activation is 1.23%. For `COc1ccc(NC(=O)CC2C(=O)N(Cc3ccco3)C(=S)N2C(C)C)cc1` (stereo not given), the fluorescence artifact activation is 23.2% (active).

For `COc1ccc2[nH]c3c(c2c1)CCNC3c1ccc([N+](=O)[O-])o1` (stereo not given), the fluorescence artifact activation was -0.02%. With `O=C(N/N=C/c1cccc([N+](=O)[O-])c1)c1cnccn1`, the fluorescence artifact activation is -0.02%.

Turning to `CN(C)C=Nc1c(Br)cc(Br)c2nonc12`, the fluorescence artifact activation was 16.1% (active). The result for `COc1cccc(/C=N/Nc2nnc(C)n2N)c1O` reads 0.12%.

As to `COC(=O)CNC(=O)COC(=O)c1cc(F)c(F)cc1Cl`, the fluorescence artifact activation was 0.55%. Take `CN(C)c1ccc(/C=C/c2ccc3ccccc3n2)cc1`: the fluorescence artifact activation is 0.06%.

`CCOC(=O)CC1=NS(=O)(=O)c2ccccc2N1`: the fluorescence artifact activation was 2.81%. In the case of `O=C(Oc1ccc2c(c1)O/C(=C\c1ccncc1)C2=O)c1ccccc1`, the fluorescence artifact activation was 33% (active). The figure for `Cc1ccccc1C(=O)NCCCc1ccccc1` is 0.02%; for `COc1ccc(/C=C/C(=O)c2nc3ccccc3n2CC(=O)c2ccc(OC)cc2)cc1` it is -0.1%; for `Cn1cc(/C=C2\SC(=S)N(NC(=O)c3ccccc3Cl)C2=O)c2ccccc21` it is 6.42%. The result for `O=C(CCC1CCCN(C(=O)c2ccncc2)C1)NCc1ccc(F)c(F)c1` (stereo not given) reads 0.02%; that for `Oc1[nH]c2ccccc2c1N=Nc1cccc(Cl)c1`, 0.77%.
